According to ChEMBL document CHEMBL4152356, “Amphipathic sulfonamidobenzamides mimicking small antimicrobial marine natural products; investigation of antibacterial and anti-biofilm activity against antibiotic resistant clinical isolates” (Bioorg Med Chem, 2018):
Calls of active or inactive are those of the source.

Experiments:
Staphylococcus aureus [1] = experiment: Antibacterial activity against Staphylococcus aureus clinical isolates after 24 hrs by microdilution method; assay type: functional
In short: (§1)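 Clinical isolate screen by broth microdilution with about 1-1.2 × 10^6 cells/ml and 24 h incubation. MIC is the lowest concentration with no growth. For isolate collections, MIC90 is the MIC inhibiting ≥90% of isolates. Multidrug resistance was defined as resistance to at least […] antimicrobial class.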

[2] = Solubility of the compound in PBS
Pseudomonas aeruginosa [3] = experiment: Antibacterial activity against Pseudomonas aeruginosa PAO1 DSM 19880 ATCC 15692 after 48 hrs by microdilution method; assay type: functional; conditions: PAO1 DSM 19880 ATCC 15692, 48 h
In short: (§2)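 Broth microdilution (CLSI M07-A9, modified) in Mueller-Hinton broth; inoculum about 2.5-3 × 10^4 cells/ml mixed 1:1 with serial compound dilutions. Stock solutions in up to 100% DMSO, final DMSO ≤1%. Incubated 35 °C for 48 h.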

Escherichia coli [4] = experiment: Antibacterial activity against Escherichia coli ATCC 25922 after 48 hrs by microdilution method; assay type: functional; conditions: ATCC 25922, 48 h; in short: as §2
[5] = test system: Staphylococcus epidermidis; experiment: Antibacterial activity against methicillin resistant Staphylococcus epidermidis RP62A ATCC 35984/CCUG 31568 after 48 hrs by microdilution method; assay type: functional; conditions: RP62A ATCC 35984/CCUG 31568, 48 h
In short: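 Broth microdilution (modified CLSI M07-A9) against the MRSE reference strain. Inoculum of about 2.5-3 × 10^4 cells/ml in Mueller-Hinton broth mixed 1:1 with serial compound dilutions; final DMSO ≤1%. Incubated 35 °C, 48 h.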

[6] = test system: Corynebacterium glutamicum; experiment: Antibacterial activity against Corynebacterium glutamicum ATCC 13032 after 48 hrs by microdilution method; assay type: functional; conditions: ATCC 13032, 48 h; in short: as §2
Pseudomonas aeruginosa [7] = experiment: Antibacterial activity against Pseudomonas aeruginosa clinical isolates after 24 hrs by microdilution method; assay type: functional; in short: as §1
[8] = Selectivity index, ratio of EC50 for human RBC to MIC for methicillin resistant Staphylococcus epidermidis RP62A ATCC 35984/CCUG 31568; assay type: toxicity; conditions: human red blood cells (RBC), read-out: Selectivity Index
In short: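 SI = hemolytic EC50 / MRSE MIC. Hemolysis: washed human RBCs (heparinized blood, healthy adult donor) at 10% in PBS pH 7.4, mixed 9:1 with serial compound dilutions, 37 °C for 1 h. 0.05% Triton X-100 set 100% lysis, 0.5% DMSO set baseline. MIC from MHB microdilution, 35 °C, […].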

Enterococcus sp. = experiment: Antibacterial activity against Enterococcus sp. clinical isolates after 24 hrs by microdilution method; assay type: functional; in short: as §1
Erythrocyte = experiment: Hemolytic activity against human RBC measured after 1 hr; assay type: cell-based
In short: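 Washed human RBCs from a healthy donor (heparinized) at 10% in PBS pH 7.4, mixed 9:1 with serial compound dilutions, 37 °C for 1 h. Baseline set by 0.5% DMSO in 50% PBS, 100% lysis by 0.05% Triton X-100. EC50 is the concentration giving 50% lysis.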

MRC5 = experiment: Cytotoxicity against human MRC5 cells after 72 hrs by MTS assay; assay type: cell-based; conditions: MRC5, 72 h
In short: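 MRC-5 lung fibroblasts in DMEM with 10% FBS, 37 °C, 5% CO2; seeded at 4000 cells/well, adhered 24 h, medium replaced. Two-fold dilutions up to 100 µg/ml for 72 h, then MTS for 1 h and absorbance at 485 nm. Controls were 1% DMSO (negative) and 0.5% Triton X-100 (positive). EC50 is the concentration giving 50% inhibition of survival.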

Escherichia coli [9] = experiment: Antibacterial activity against Escherichia coli clinical isolates after 24 hrs by microdilution method; assay type: functional; in short: as §1
Klebsiella pneumoniae = experiment: Antibacterial activity against Klebsiella pneumoniae clinical isolates after 24 hrs by microdilution method; assay type: functional; in short: as §1
[10] = test system: Staphylococcus epidermidis; experiment: Antibiofilm activity against Staphylococcus epidermidis RP62A ATCC 35984/CCUG 31568 incubated for 24 +/- 2 hrs by crystal violet staining based assay; assay type: functional
In short: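 Mature S. epidermidis RP62A biofilms: filtered overnight TSB culture adjusted to 2 McFarland, diluted in TSB with 1% glucose to about 6 × 10^6 CFU/ml, grown 24 ± 2 h at 37 °C static, then PBS-washed. Compounds in 50% TSBglu added for 24 ± 2 h at 37 °C. Biomass given as % of untreated control; ≥90% eradication threshold. Compounds tested at 2x, 5x and 10x MIC, 4-8 parallels on 2-3 plates, highest and lowest values excluded.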

Bacillus subtilis [11] = experiment: Antibacterial activity against Bacillus subtilis 168 ATCC 23857 after 48 hrs by microdilution method; assay type: functional; conditions: subsp. subtilis str. 168 ATCC 23857, 48 h; in short: as §2
Staphylococcus aureus [12] = experiment: Antibacterial activity against Staphylococcus aureus ATCC 9144 after 48 hrs by microdilution method; assay type: functional; conditions: ATCC 9144, 48 h; in short: as §2
Bacillus subtilis [13] = experiment: Induction of membrane disruption in Bacillus subtilis 168 expressing luciferase at 12.5 ug/ml measured up to 60 secs by luminescence assay; assay type: functional, organism-based; conditions: subsp. subtilis str. 168
In short: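 Luminescence followed up to […]. Fold induction is maximal luminescence relative to chlorhexidine control (31 or 20 µg/ml). Mean ± SD of two experiments.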

SMILES	MIC (Staphylococcus aureus [1])	solubility [2]	MIC (Pseudomonas aeruginosa [3])	MIC (Escherichia coli [4])	MIC [5]	MIC [6]	MIC (Pseudomonas aeruginosa [7])	selectivity ratio [8]	MIC (Enterococcus sp.)	EC50 (Erythrocyte)	EC50 (MRC5)	MIC (Escherichia coli [9])	MIC (Klebsiella pneumoniae)	MBIC=>90 [10]	MIC (Bacillus subtilis [11])	MIC (Staphylococcus aureus [12])	Activity (Bacillus subtilis [13])
COc1c(C(C)(C)C)cc(S(=O)(=O)Nc2ccc(C(=O)NCCNC(=N)N)cc2)cc1C(C)(C)C.Cl	8 µg/mL	> 64 µg/mL	64 µg/mL	32 µg/mL	4 µg/mL	4 µg/mL	32 µg/mL	16	64 µg/mL	64 µg/mL	> 100 µg/mL	> 128 µg/mL	> 128 µg/mL	40 µg/mL	4 µg/mL	4 µg/mL	
CC(C)(C)c1cc(C(C)(C)C)cc(S(=O)(=O)Nc2ccc(C(=O)NCCNC(=N)N)cc2)c1.Cl	8 µg/mL	> 64 µg/mL	64 µg/mL	32 µg/mL	4 µg/mL	4 µg/mL	> 128 µg/mL	16	32 µg/mL	64 µg/mL	> 100 µg/mL	> 128 µg/mL	> 128 µg/mL	40 µg/mL	8 µg/mL	4 µg/mL	
Cl.N=C(N)NCCNC(=O)c1ccc(NS(=O)(=O)c2cc(C(F)(F)F)cc(C(F)(F)F)c2)cc1		> 64 µg/mL	> 128 µg/mL	> 128 µg/mL	> 128 µg/mL	> 128 µg/mL				64 µg/mL	> 100 µg/mL				> 128 µg/mL	> 128 µg/mL	
CN(c1cccc(C(=O)NCCNC(=N)N)c1)S(=O)(=O)c1cc(C(C)(C)C)cc(C(C)(C)C)c1.Cl	8 µg/mL		32 µg/mL	32 µg/mL	4 µg/mL	2 µg/mL	32 µg/mL	24	16 µg/mL	95 µg/mL	91 µg/mL	32 µg/mL	64 µg/mL	40 µg/mL	4 µg/mL	4 µg/mL	Active
Cc1cc(C(=O)NCCNC(=N)N)ccc1NS(=O)(=O)c1cc(C(C)(C)C)cc(C(C)(C)C)c1.Cl	8 µg/mL		> 128 µg/mL	32 µg/mL	4 µg/mL	4 µg/mL	64 µg/mL	26	32 µg/mL	104 µg/mL	56 µg/mL	64 µg/mL	> 128 µg/mL	40 µg/mL	8 µg/mL	8 µg/mL	
Cl.N=C(N)NCCNC(=O)c1ccc(NS(=O)(=O)c2ccc3ccccc3c2)cc1	128 µg/mL		> 128 µg/mL	> 128 µg/mL	32 µg/mL	32 µg/mL	> 128 µg/mL	> 4	> 128 µg/mL	> 128 µg/mL	> 100 µg/mL	> 128 µg/mL	> 128 µg/mL	160 µg/mL	64 µg/mL	64 µg/mL	
